Measured values reported in ChEMBL document CHEMBL1955770, “Inhibition of S/G2 phase CDK4 reduces mitotic fidelity” (J Biol Chem, 2006).
Active and inactive are the calls of the source. The calls are words filed in the database; no cut-off is given here.

What was measured:
HeLa [1] = experiment: Induction of abberent mitosis in human HeLa cells expressing GFP-H2B assessed as lagging chromosomes at astral side of spindle microtubules at 2 uM treated 1 hr and measured 12 hr post-thymidine release by time-lapse microscopy; type: functional, cell-based
HeLa [2] = experiment: Cell cycle arrest in human HeLa cells assessed as accumulation at G2/M phase at 2 uM treated 2 hr and measured 12 hr post double thymidine-synchrony release using propidium iodide staining by FACS analysis (reference value: 17 %); type: functional
In short: (§1)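 Cells harvested at set times post-release, fixed in 70% ethanol, stained with 5 μg/ml propidium iodide plus 0.5 mg/ml RNase A, and analysed by flow cytometry. Cell-cycle phase fractions calculated by ModFit.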

A2058 = experiment: Cell cycle arrest in human A2058 cells assessed as accumulation at S phase at 2 uM treated 1 hr and measured 10 hr post double hydroxyurea-synchrony release using propidium iodide staining by FACS analysis (reference value: 35 %); type: functional
[3] = target: Cyclin-dependent kinase 2/cyclin E1 (Homo sapiens, UniProt P24941); experiment: Inhibition of human CDK2-GST-tagged cyclin E using his-tagged Rb as substrate after 30 mins by scintillation counting method; type: protein-complex assay
HeLa [4] = experiment: Cell cycle arrest in human HeLa cells assessed as delay in progression into mitosis at 2 uM measured after 8 to 20 hr post hydroxyurea-synchrony release by time-lapse microscopy; type: functional, cell-based
[5] = Cell cycle arrest in human SK-MEL-13 cells assessed as accumulation at G2/M phase at 2 uM treated 1 hr and measured 10 hr post double hydroxyurea-synchrony release using propidium iodide staining by FACS analysis (reference value: 70 %); type: functional, cell-based
In short: (§2)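 SK-Mel-13 cells synchronized with 2 mM hydroxyurea, then treated with 2 μM CDK4 inhibitor or left untreated 1 h after release. Harvested at indicated times post-release, ethanol-fixed, propidium iodide/RNase stained, and DNA content read by FACS. Proportions of G1, S and G2/M cells derived with ModFit.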

RKO = experiment: Toxicity in human RKO cells at 8 uM by MTT assay; type: cell-based
HeLa [6] = experiment: Cell cycle arrest in Rb-deficient human HeLa cells assessed as accumulation at G1 phase at 2 uM after 24 hrs by FACS analysis; type: functional
In short: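 Ethanol-fixed cells stained with propidium iodide/RNase A, DNA content read by FACS, phase and sub-diploid fractions calculated with ModFit.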

HeLa [7] = experiment: Cell cycle arrest in human HeLa cells assessed as accumulation at S phase at 2 uM treated 6 hr and measured 8 hr post double thymidine-synchrony release using propidium iodide staining by FACS analysis (reference value: 8 %); type: functional; in short: as §1
MDA-MB-453 = experiment: Toxicity in human MDA-MB-453 cells at IC50 after 3 days by MTT assay; type: cell-based; settings: mda-mb-453, 72 h
HeLa [8] = experiment: Cell cycle arrest at G2 phase in human HeLa cells assessed as delay in phosphotyrosine 15 CDK2 accumulation at 2 uM treated at early S phase measured after 6-14 hr post thymidine-synchrony release by immunoblot method; type: functional, cell-based
In short: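 HeLa cells synchronized by double thymidine block and released, treated with 2 μM inhibitor in early S phase, or left untreated. Harvested at set times after release, lysed in NETN with phosphatase and protease inhibitors, run on SDS-PAGE and immunoblotted for cyclin B1 and phosphotyrosine 15 CDK1/2, with cyclin D3 as loading control. Detection by HRP secondary and ECL.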

[9] = target: Cyclin-dependent kinase 4 (Homo sapiens) (UniProt P11802); experiment: Inhibition of CDK4-mediated Rb phosphorylation at ser 795 in human HCT116 cells at IC50 after 24 hrs by immunoblot analysis; type: cell-based; settings: HCT-116
Sequence of Cyclin-dependent kinase 4 (Homo sapiens) (P11802 whole entry): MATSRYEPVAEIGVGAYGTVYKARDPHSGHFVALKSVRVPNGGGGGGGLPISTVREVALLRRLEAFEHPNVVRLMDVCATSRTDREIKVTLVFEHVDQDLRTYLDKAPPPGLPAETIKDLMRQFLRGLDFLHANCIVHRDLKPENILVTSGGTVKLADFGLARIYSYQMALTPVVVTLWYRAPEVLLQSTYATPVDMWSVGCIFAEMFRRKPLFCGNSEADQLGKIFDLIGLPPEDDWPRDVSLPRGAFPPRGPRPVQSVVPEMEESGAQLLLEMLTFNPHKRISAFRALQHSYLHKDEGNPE
In short: (§3)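 Asynchronous HCT-116 cells (DMEM, 3 mM HEPES, 10% serum, 37 °C, 5% CO₂) were given increasing inhibitor doses for 4 or 24 h. Lysis in NETN with phosphatase and protease inhibitors, then SDS-PAGE, nitrocellulose transfer and immunoblot for phospho-Rb (Ser-795) with HRP secondary and chemiluminescence.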

HeLa [10] = experiment: Cell cycle arrest in human HeLa cells assessed as accumulation at G2/M phase at 2 uM treated 6 hr and measured 12 hr post double thymidine-synchrony release using propidium iodide staining by FACS analysis (reference value: 17 %); type: functional; in short: as §1
HeLa [11] = experiment: Cell cycle arrest in human HeLa cells assessed as accumulation at G1 phase at 2 uM treated 2 hr and measured 10 hr post double thymidine-synchrony release using propidium iodide staining by FACS analysis (reference value: 68 %); type: functional
[12] = target: Cyclin-dependent kinase 1/cyclin B1 (Homo sapiens, UniProt P06493); experiment: Inhibition of human CDK1-GST-tagged cyclin B using his-tagged Rb as substrate after 30 mins by scintillation counting method; type: protein-complex assay
Sequence of Cyclin-dependent kinase 1/cyclin B1 (P06493 whole entry): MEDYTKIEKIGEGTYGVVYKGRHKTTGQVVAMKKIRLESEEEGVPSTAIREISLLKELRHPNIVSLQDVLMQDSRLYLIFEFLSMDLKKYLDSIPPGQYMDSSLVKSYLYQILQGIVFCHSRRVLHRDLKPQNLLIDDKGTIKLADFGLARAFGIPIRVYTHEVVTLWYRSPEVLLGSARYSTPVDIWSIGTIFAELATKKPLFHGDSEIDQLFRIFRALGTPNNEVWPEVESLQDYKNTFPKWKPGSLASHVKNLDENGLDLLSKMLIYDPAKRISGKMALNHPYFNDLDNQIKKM
Sequence of Cyclin-dependent kinase 1/cyclin B1 (P14635 whole entry, further chain): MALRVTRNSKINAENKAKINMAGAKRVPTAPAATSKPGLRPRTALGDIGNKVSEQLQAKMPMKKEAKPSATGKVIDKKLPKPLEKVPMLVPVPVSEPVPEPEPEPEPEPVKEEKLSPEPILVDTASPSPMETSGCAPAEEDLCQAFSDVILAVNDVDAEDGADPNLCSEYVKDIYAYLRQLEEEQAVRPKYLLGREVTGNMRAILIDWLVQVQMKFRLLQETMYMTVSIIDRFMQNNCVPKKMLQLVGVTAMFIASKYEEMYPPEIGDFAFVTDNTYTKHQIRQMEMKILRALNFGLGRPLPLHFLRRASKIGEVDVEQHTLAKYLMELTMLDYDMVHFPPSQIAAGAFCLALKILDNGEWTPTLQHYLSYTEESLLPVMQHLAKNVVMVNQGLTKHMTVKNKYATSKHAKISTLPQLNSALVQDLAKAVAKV

HeLa [13] = experiment: Cell cycle arrest in synchronized human HeLa cells assessed as inhibition of cytokinesis at 2 uM by time-lapse microscopy; type: functional
HeLa [14] = experiment: Induction of abberent mitosis in synchronized human HeLa cells expressing GFP-H2B assessed as micronuclei formation at 2 uM treated 1 hr and measured 12 hr post thymidine-synchrony release by time-lapse microscopy; type: functional, cell-based
HeLa [15] = experiment: Decrease in survivin mRNA expression in human HeLa cells at 2 uM measured 8 to 14 hr post thymidine-synchrony release by RT-PCR analysis; type: functional, cell-based
In short: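 Survivin mRNA measured by real-time Taqman RT-PCR on TRIzol-extracted RNA from synchronized, treated HeLa samples, with β-actin as reference. Reaction used 600 nM each primer and 200 nM probe. Cycling: 50 °C for 2 min, 95 °C for 10 min, then 40 cycles of 95 °C for 15 s and 60 °C for 1 min. Values are the average of triplicate determinations.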

HeLa [16] = experiment: Cell cycle arrest in human HeLa cells assessed as accumulation at G2/M phase at 2 uM treated 4 hr and measured 8 hr post double thymidine-synchrony release using propidium iodide staining by FACS analysis (reference value: 86 %); type: functional; in short: as §1
[17] = target: Insulin-like growth factor 1 receptor (Homo sapiens, UniProt P08069); experiment: Inhibition of IGF1R using fluorescent substrate by IMAP assay
Sequence of Insulin-like growth factor 1 receptor (P08069 31-736 limits assumed): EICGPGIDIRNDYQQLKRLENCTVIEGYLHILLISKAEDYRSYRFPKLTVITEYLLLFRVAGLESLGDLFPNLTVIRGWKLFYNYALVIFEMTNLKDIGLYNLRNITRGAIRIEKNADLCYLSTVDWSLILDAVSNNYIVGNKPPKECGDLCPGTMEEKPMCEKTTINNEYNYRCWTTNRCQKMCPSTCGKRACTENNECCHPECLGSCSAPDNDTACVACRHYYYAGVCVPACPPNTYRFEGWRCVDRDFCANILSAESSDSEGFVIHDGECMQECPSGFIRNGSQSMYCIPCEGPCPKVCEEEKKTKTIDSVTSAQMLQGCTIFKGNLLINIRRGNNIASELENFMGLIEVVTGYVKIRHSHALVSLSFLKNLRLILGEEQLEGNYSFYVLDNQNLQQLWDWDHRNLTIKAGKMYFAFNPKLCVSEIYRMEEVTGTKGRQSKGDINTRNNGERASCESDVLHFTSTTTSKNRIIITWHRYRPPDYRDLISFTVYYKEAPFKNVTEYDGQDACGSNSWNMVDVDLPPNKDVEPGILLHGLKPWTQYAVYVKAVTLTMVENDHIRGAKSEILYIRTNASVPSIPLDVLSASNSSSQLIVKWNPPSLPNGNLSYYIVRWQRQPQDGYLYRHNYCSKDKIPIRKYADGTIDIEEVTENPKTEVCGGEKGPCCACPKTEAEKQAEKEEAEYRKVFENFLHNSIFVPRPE
Sequence of Insulin-like growth factor 1 receptor (P08069 741-1367 limits assumed): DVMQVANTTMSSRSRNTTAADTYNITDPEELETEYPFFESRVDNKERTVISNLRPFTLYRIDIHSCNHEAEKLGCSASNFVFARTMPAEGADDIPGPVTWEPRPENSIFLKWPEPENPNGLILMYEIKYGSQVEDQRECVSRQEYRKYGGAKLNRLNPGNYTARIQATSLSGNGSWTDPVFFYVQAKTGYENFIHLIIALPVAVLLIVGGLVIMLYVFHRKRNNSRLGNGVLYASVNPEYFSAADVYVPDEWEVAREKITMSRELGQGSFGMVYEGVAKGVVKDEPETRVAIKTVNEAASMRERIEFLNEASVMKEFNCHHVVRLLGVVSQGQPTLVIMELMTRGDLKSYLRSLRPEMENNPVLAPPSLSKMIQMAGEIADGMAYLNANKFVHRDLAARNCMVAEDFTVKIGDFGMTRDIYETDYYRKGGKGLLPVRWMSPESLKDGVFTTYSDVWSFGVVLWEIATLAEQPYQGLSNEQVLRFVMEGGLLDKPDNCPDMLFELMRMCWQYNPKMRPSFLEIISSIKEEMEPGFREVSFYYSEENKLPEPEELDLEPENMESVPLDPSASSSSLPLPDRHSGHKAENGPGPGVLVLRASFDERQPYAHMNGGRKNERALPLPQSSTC
In short: (§4)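 Run in-house using IMAP: phosphorylated fluorescent peptide substrate binds preferentially to immobilized metal beads, which quantifies kinase activity. ATP at 3× the Km of each enzyme.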

[18] = Cell cycle arrest in human SK-MEL-13 cells assessed as accumulation at S phase at 2 uM treated 1 hr and measured 12 hr post double hydroxyurea-synchrony release using propidium iodide staining by FACS analysis (reference value: 10 %); type: functional, cell-based; in short: as §2
[19] = Inhibition of JNK using fluorescent substrate by IMAP assay; in short: as §4
[20] = target: Cyclin-dependent kinase 4 (Homo sapiens) (UniProt P11802); experiment: Inhibition of CDK4-mediated Rb phosphorylation at ser 795 in human HCT116 cells at IC50 after 4 hrs by immunoblot analysis; type: cell-based; settings: HCT-116; in short: as §3
[21] = Cell cycle arrest in human SK-MEL-13 cells assessed as accumulation at G2/M phase at 2 uM treated 1 hr and measured 12 hr post double hydroxyurea-synchrony release using propidium iodide staining by FACS analysis (reference value: 50 %); type: functional, cell-based; in short: as §2
MDA-MB-435 = experiment: Antiproliferative activity against human MDA-MB-435 cells assessed as inhibition of S phase after 48 hrs by MTT assay; type: functional, cell-based; settings: MDA-MB-435, 48 h
In short: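 Cells grown in DMEM with 3 mM HEPES and 10% Serum Supreme at 37 °C, 5% CO2. Proliferation read by MTT assay 48 h after drug addition; IC50 given as mean of two separate determinations, each in duplicate.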

| SMILES | Activity (HeLa [1]) | Activity (HeLa [2]) [%] | Activity (A2058) [%] | IC50 [3] [µM] | Activity (HeLa [4]) | Activity [5] [%] | Activity (RKO) | Activity (HeLa [6]) [%] | Activity (HeLa [7]) [%] | Activity (MDA-MB-453) | Activity (HeLa [8]) | inhibition [9] | Activity (HeLa [10]) [%] | Activity (HeLa [11]) [%] | IC50 [12] [µM] | inhibition at 2 µM (HeLa [13]) [%] | Activity (HeLa [14]) | Activity (HeLa [15]) | Activity (HeLa [16]) [%] | IC50 [17] [µM] | further results |
| --- | --- | --- | --- | --- | --- | --- | --- | --- | --- | --- | --- | --- | --- | --- | --- | --- | --- | --- | --- | --- | --- |
| COc1cccc(C(=O)c2sc(Nc3ccc(N4CCN(C(C)C)CC4)cc3)nc2N)c1 | Active | 88 | 36 | 4.14 | Active | 75 | Toxic | 49 | 5 | Toxic | Active | Active | 25 | 4 | 1.97 | 20 | Active | Active | 91 | 20 | Activity [18]: 10%; IC50 [19]: > 50 µM; inhibition [20]: Active; Activity [21]: 77%; IC50 (MDA-MB-435): 1.2 µM |
| CN1CCN(c2ccc(Nc3nc(N)c(C(=O)c4ccc5c(c4)OCCO5)s3)cc2)CC1 | Active | 88 | 36 | 2.36 | Active | 75 | Toxic | 49 | 5 | Toxic | Active | Active | 25 | 4 | 3.04 | 20 | Active | Active | 91 | 22 | Activity [18]: 10%; IC50 [19]: > 50 µM; inhibition [20]: Active; Activity [21]: 77%; IC50 (MDA-MB-435): 3.06 µM |
